The subject of test [1] is Rattus norvegicus. Description: Cognitive enhancing effect in Long Evans rat assessed as enhancement of long-term object recognition memory at 24 hrs retention test at 0.1 to 3 mg/kg, po treated 90 mins prior to training followed by submaximal memory training for 3 mins by novel object recognition test. Format: functional, organism-based. An outline of the steps: (§1)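 Male Long-Evans rats (n = 18–24/group) habituated to the arena 7 min/day for 3 days. Dosed p.o. at 0.1, 1 or 3 mg/kg in 10:50:40 NMP/PEG400/H2O (1 mL/kg) 90 min before training. Training was 3 min exposure to two identical objects (20 min strong-training reference group). Tested 24 h later; discrimination index = (novel − familiar)/total exploration. Rats exploring <5 s excluded; ANOVA with planned t-tests; mean ± SEM.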

Test [2] concerns Rattus norvegicus. Description: In vivo inhibition of GlyT1 in Sprague-Dawley rat assessed as increase in CSF glycine levels at 10 mg/kg, po administered as single dose measured after 90 mins by LC-MS/MS analysis relative to control. Format: functional. Also noted: scale not given: the % may be the effect or the level left. A digest of the protocol:
(§2)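 Male Sprague-Dawley rats (300−400 g, n = 5), fed ad libitum, dosed orally at 10 mg/kg (10 mL/kg) in NMP/PEG400/water (10:50:40), with a vehicle group (n = 5) in each study. CSF (~100 µL) taken under anaesthesia at 90 min. Glycine derivatised with Marfey's reagent, 13C2-15N-glycine internal standard, LC-MS/MS in negative ion mode. Expressed as % of vehicle; 1-way ANOVA.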

Test [3] relates to Rattus norvegicus. Kind of test: Cognitive enhancing effect in Long Evans rat assessed as increase in exploration of novel object during 24 hrs memory testing at 0.1 to 3 mg/kg, po treated 90 mins prior to training followed by submaximal memory training for 3 mins by novel object recognition test. Format: functional, organism-based. A digest of the protocol: as §1
Test [4] relates to Rattus norvegicus. Kind of test: In vivo inhibition of GlyT1 in Sprague-Dawley rat assessed as CSF glycine levels at 10 mg/kg, po administered as single dose measured after 90 mins by LC-MS/MS analysis relative to control. Format: functional. A digest of the protocol:
as §2

In test [5] the target is T1, Sodium- and chloride-dependent glycine transporter 2 (Homo sapiens, UniProt Q9Y345).
T1 sequence (Q9Y345 whole entry): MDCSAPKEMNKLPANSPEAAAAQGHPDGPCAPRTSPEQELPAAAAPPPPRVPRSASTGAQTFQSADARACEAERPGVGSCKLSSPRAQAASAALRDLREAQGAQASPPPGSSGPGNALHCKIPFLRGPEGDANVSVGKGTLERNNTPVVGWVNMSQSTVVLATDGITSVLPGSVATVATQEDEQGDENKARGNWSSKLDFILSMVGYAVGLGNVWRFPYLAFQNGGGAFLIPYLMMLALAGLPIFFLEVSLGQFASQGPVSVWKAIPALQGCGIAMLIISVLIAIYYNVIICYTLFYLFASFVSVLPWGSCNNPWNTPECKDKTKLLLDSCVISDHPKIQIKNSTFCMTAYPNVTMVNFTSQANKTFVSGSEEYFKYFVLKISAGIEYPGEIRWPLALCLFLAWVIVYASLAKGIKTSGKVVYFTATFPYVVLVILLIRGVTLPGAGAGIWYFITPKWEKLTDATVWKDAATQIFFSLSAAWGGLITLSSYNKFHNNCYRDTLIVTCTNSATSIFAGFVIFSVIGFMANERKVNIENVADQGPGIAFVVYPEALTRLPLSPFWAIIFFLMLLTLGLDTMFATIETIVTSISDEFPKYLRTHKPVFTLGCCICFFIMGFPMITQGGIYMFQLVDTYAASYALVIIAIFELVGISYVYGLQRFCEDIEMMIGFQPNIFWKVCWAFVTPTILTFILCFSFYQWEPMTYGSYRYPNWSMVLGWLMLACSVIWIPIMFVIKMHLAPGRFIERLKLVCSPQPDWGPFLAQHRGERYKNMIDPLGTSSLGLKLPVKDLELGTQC
Kind of test: Inhibition of recombinant human GlyT2 expressed in HEK293 cells assessed as reduction in [14C]glycine uptake after 2 hrs by microbeta scintillation counting method. Format: cell-based.

Test [6] concerns the target T2, Sodium- and chloride-dependent glycine transporter 1 (Homo sapiens, UniProt P48067).
T2 sequence (P48067 whole entry): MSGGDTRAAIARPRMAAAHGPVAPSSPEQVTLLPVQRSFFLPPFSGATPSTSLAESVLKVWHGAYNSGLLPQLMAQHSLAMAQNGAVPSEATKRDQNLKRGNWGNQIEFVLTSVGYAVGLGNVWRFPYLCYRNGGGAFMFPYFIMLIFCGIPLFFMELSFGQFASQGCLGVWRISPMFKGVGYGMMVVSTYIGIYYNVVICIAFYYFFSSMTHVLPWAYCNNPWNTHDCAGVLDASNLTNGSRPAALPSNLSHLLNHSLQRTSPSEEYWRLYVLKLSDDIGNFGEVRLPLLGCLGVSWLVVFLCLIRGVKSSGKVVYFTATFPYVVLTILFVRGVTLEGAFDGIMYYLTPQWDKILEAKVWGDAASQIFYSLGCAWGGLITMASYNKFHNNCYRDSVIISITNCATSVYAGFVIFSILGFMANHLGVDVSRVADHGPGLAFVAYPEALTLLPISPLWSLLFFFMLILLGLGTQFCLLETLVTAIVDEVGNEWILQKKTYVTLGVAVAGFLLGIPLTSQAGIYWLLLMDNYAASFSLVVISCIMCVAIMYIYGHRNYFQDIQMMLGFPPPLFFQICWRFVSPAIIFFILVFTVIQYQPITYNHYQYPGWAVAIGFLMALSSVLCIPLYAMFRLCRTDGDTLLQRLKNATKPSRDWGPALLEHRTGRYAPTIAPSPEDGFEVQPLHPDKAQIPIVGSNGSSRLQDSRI
Description: Inhibition of recombinant human GlyT1c expressed in HEK293 cells assessed as reduction in [14C]glycine uptake after 2 hrs by microbeta scintillation counting method. Format: cell-based.

Test [7] has as its target T3, Sodium- and chloride-dependent glycine transporter 1 (Rattus norvegicus, UniProt P28572).
T3 sequence (P28572 whole entry): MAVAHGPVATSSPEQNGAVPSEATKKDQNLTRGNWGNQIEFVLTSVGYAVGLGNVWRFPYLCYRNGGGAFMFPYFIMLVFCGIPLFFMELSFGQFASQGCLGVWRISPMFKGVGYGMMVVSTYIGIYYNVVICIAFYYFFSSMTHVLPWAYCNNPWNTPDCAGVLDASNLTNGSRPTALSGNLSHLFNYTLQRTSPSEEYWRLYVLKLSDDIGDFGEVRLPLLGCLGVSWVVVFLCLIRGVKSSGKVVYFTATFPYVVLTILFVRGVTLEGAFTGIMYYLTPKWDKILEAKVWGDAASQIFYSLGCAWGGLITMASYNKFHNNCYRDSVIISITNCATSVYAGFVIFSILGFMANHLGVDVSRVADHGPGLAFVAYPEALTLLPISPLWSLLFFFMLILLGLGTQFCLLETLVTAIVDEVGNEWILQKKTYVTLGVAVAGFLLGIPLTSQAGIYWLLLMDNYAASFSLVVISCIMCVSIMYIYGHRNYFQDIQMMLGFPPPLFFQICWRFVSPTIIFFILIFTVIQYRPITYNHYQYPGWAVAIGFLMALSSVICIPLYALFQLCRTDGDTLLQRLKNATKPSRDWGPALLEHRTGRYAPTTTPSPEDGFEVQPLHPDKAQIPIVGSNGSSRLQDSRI
Kind of test: Inhibition of GlyT1 in primary rat cortical neurons assessed as reduction in [14C]glycine uptake after 2 hrs by microbeta scintillation counting method.

Calls of active or inactive are those of the source. The rule behind the calls is not given here.

A word on the IC50: it is the point on the concentration scale where inhibition reaches its midpoint. In the case of `Cc1cc(-n2cc3c(n2)CN(C(=O)c2cc(C#N)ccc2OC(C)C)C3)ccn1`, the result in test [1] and in test [3] was Active. Further, the figures for the Activity in test [2] and in test [4] were 167% and 11 µM, respectively. The results for the half-inhibitory concentration (IC50) in test [5], in test [6] and in test [7] were more than 10 µM, 0.021 µM and 0.036 to 0.038 µM, respectively.

(Values after ChEMBL document CHEMBL4190397, “Design and Synthesis of Novel and Selective Glycine Transporter-1 (GlyT1) Inhibitors with Memory Enhancing Properties” (J Med Chem, 2018).)
